From ChEMBL document CHEMBL1135550, “Highly potent geminal bisphosphonates. From pamidronate disodium (Aredia) to zoledronic acid (Zometa)” (J Med Chem, 2002)

Assays:
Mus musculus [1] = species: Mus musculus; test: Inhibition of bone resorption in the calvaria assay of mouse; assay type: functional
Mus musculus [2] = species: Mus musculus; test: Inhibition of mineralization in the calvaria assay of mouse; assay type: functional
In short: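 In vitro mineralization assay in mouse calvaria cultures. The read-out is calcium incorporation into the calvaria.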

Rattus norvegicus [3] = species: Rattus norvegicus; test: Effective dose for increased serum urea level rats after a treatment period of 1 hr in renal tolerability model; assay type: functional
Rattus norvegicus [4] = species: Rattus norvegicus; test: Effective dose for increased radiographic bone density in young interact rats after a treatment period of 10 days; assay type: functional; conditions: 240 h
Rattus norvegicus [5] = species: Rattus norvegicus; test: Effective dose for increased cancellous bone area in young interact rats after a treatment period of 10 days; assay type: functional; conditions: 240 h
Rattus norvegicus [6] = species: Rattus norvegicus; test: Effective dose for increased mucosal permeability of perfused ileal loop in rats after a treatment period of 2 hr in intestinal tolerability model; assay type: functional
Rattus norvegicus [7] = species: Rattus norvegicus; test: Effective dose for increased urinary excretion of MDH in rats after a treatment period of 14 days in renal tolerability model; assay type: functional, Urine
Rattus norvegicus [8] = species: Rattus norvegicus; test: Effective dose for increased cancellous bone hydroxy proline in young interact rats after a treatment period of 10 days; assay type: functional; conditions: 240 h
Rattus norvegicus [9] = test: Effective dose after subcutaneous administration to TPTX rats for 50% reduction of hypercalcemia; assay type: functional; conditions: sc
In short: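 Young male rats (130-150 g) were thyroparathyroidectomized and allowed 4 days to recover, then fasting serum was sampled. Animals with serum Ca above 1.88 mM were discarded, and the rest were randomized into groups of 5. On days 5-8, 1,25(OH)2D3 (125 pmol/kg sc) was given with graded sc doses of bisphosphonate, and total serum calcium was measured. ED50 is the sc dose halving the hypercalcemia.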

[10] = Therapeutic ratio comparing nephrotoxic potential versus bone antiresorptive potency ( reciprocal of ED50 (TPTX assay) / the total urinary malate dehydrogenase excretion); assay type: ADME; conditions: urine; read-out: Therapeutic ratio
In short: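 Ratio = (1/TPTX ED50 in mg/kg) ÷ total urinary malate dehydrogenase units, pooled from eight 24-h urine collections after starting repeated sc dosing. ED50 model: young male rats (130-150 g), thyroparathyroidectomized, 4-day recovery; rats with fasting serum Ca above 1.88 mM excluded; groups of 5. Days 5-8: 1,25(OH)2D3 125 pmol/kg sc plus graded sc bisphosphonate. ED50 = dose halving the hypercalcemia (total serum calcium).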

[11] = Ratio of calvaria mineralization to calvaria bone resorption; assay type: functional
Rattus norvegicus [12] = species: Rattus norvegicus; test: Effective dose for increased cancellous bone calcium in young interact rats after a treatment period of 10 days; assay type: functional; conditions: 240 h

For `NCCC(O)(P(=O)(O)O)P(=O)(O)O` [PAMIDRONIC ACID], which IC50 (Mus musculus [1]) is on record?
The IC50 was 0.2 µM.

What about the IC50 (Mus musculus [2]) of the same molecule?
Its IC50 is 100 µM.

And the ED100 (Rattus norvegicus [3])?
Its ED100 is 11 mg/kg.

What about the ED50 (Rattus norvegicus [4]) of the same molecule?
The ED50 was 0.39 mg/kg.

What about the ED50 (Rattus norvegicus [5]) of the same molecule?
The ED50 was 0.0071 mg/kg.

What about the NOL (Rattus norvegicus [6]) of the same molecule?
The NOL was 10 mM.

And the NOL (Rattus norvegicus [7])?
The NOL was 0.1 mg/kg.

What about the ED50 (Rattus norvegicus [8]) of the same molecule?
The ED50 was 0.21 mg/kg.

What about the ED50 (Rattus norvegicus [9]) of the same molecule?
Its ED50 is 0.061 mg/kg.

And the selectivity ratio [10]?
Its selectivity ratio is 1.2.

What about the Ratio [11] of the same molecule?
The Ratio was 500.

What about the ED50 (Rattus norvegicus [12]) of the same molecule?
Its ED50 is 0.0227 mg/kg.
